From PubChem BioAssay
FGF22 binding = binders of human FGF22 protein, primary screen, FGF22 synaptogenesis inhibitor project, biophysical, thermal shift, single point. Fibroblast growth factor 22 (Homo sapiens), Q9HCT0. recombinant FGF22 thermal shift, SYPRO orange fluorescence; percent of sucrose octasulfate shift, DMSO zero. activity (Tm shift, normalised), % at 9.99 µM. 1.5% of 340,000 active. AID 651658, 2012;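 active means mean Tm shift, scaled 0 neutral to 100 positive control, at about 1.3% or above, every replicate too, limit read from the data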
S100A4 MyoIIA = inhibitors of S100A4-myosin IIA peptide binding, primary screen, biochemical, fluorescence polarization, TAMRA-MyoIIA peptide | inhibition, % at 10.7 µM | Protein S100-A4 (Homo sapiens), P26447 | AID 652163, 2013 | 0.14% of 360,000 active;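 active means mean inhibition of at least 70% across replicates, with every replicate also reaching that level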
Target sequence (P26447 whole entry, looked up): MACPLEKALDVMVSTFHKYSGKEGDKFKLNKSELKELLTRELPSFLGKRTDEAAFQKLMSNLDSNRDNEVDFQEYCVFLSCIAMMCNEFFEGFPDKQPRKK
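Material: human S100A4 monomer with TAMRA-labelled myosin IIA peptide; buffer or medium: HEPES pH 7.2 with CaCl2, KCl, NaCl, DTT, Triton; compound dosing: one concentration per compound; schedule: 5 min incubation before reading; benchmarks: neutral control DMSO, positive control TFP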
ERAP1 HTS inh = human ERAP1 aminopeptidase inhibitors, primary screen, biochemical, single point, plate reader; recombinant ERAP1, Leu-AMC fluorescence, 60 min; inhibition, % at 10.7 µM; 0.15% of 340,000 active; AID 652197, 2013;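 active means mean replicate inhibition of at least 30%, or all replicates individually reaching that 30% level; inactive means mean below 30% and not every replicate reaching it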;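 further: 0% = neutral control wells and 100% = L-leucinethiol positive control wells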
PDI turbidity = inhibitors of human PDI, primary screen, biochemical, turbidity, single point, plate reader. Protein disulfide-isomerase (Homo sapiens), P07237. PDI insulin aggregation turbidity, A650, 90 min. inhibition, % at 10 µM. 0.052% of 350,000 active. AID 588391, 2011;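 active means mean inhibition across replicates of 30% or more, whatever share of single replicates reach that level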
Target sequence (P07237 whole entry, looked up): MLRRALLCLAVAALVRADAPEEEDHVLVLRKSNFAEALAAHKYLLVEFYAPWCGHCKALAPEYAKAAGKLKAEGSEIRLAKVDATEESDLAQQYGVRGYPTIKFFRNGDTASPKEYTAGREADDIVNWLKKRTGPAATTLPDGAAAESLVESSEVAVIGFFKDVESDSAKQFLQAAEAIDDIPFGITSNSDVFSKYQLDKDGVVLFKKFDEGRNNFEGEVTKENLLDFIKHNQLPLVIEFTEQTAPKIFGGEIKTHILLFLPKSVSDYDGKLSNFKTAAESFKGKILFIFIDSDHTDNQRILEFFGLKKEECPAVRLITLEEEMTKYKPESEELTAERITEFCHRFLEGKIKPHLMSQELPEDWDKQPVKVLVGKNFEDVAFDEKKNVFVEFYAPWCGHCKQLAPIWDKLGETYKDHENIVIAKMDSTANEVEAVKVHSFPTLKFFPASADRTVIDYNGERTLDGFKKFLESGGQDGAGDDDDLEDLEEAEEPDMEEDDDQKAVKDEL
ERp5 block = inhibitors of ERp5-driven insulin aggregation, primary screen, biochemical, turbidity, absorbance 650 nm, single point; Protein disulfide-isomerase A6 (Homo sapiens), Q15084; 90 min; inhibition, % at 9.99 µM; 0.05% of 350,000 active; AID 651711, 2012;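 active means mean replicate inhibition above about 25%, with every replicate also reaching it, limit read from the data, passing the limit was not always enough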
* hit, by the source's call; ! = not confirmed by another sample. The sample as a whole holds a higher share of hits than the screen did.

Results for O=C(/C=C/c1c(F)cccc1Cl)c1ccc(O)cc1 ?
FGF22 binding: 41; S100A4 MyoIIA: 1; ERAP1 HTS inh: 3; PDI turbidity: 79*; ERp5 block: -1

Results for COC(=O)c1cccc(NC(=S)Nc2cc(Cl)ccc2OC)c1 ?
FGF22 binding: 43*; S100A4 MyoIIA: -5; ERAP1 HTS inh: -1; PDI turbidity: 8; ERp5 block: -3

How did CCOc1cc(N2CCOCC2)c(OCC)cc1NC(=O)c1ccc(OC(C)C)cc1 do in these assays?
FGF22 binding: 43*; S100A4 MyoIIA: -4; ERAP1 HTS inh: 0; PDI turbidity: 15; ERp5 block: 2

Results for CSc1cccc(NC(=O)CCNC(=O)c2ccco2)c1 ?
FGF22 binding: 43*; S100A4 MyoIIA: -37; ERAP1 HTS inh: -2; PDI turbidity: 1; ERp5 block: 3

How did C[C@@H]1CN([C@@H](C)CO)C(=O)c2cc(NC(=O)CCCCCC(=O)Nc3ccccc3N)ccc2O[C@H]1CN(C)C(=O)Nc1ccc2c(c1)OCO2 do in these assays?
FGF22 binding: 0; S100A4 MyoIIA: 119*; ERAP1 HTS inh: -2; ERp5 block: 2

How did CN(CC(=O)Nc1cccc(F)c1)C(=O)CCc1nc2ccccc2c(=O)[nH]1 do in these assays?
FGF22 binding: 0; S100A4 MyoIIA: -3; ERAP1 HTS inh: 49*; PDI turbidity: -1; ERp5 block: 4

How did CCNc1nc(SC(C)C(=O)Nc2ccccc2)nc(N(C)C)n1 (configuration not stated) do in these assays?
FGF22 binding: 43*; S100A4 MyoIIA: 1; ERAP1 HTS inh: -3; PDI turbidity: -5; ERp5 block: -1

What do the screens show for `CCc1ccc(NC(=O)CO/N=C(\C)c2cc3ccccc3o2)cc1`?
FGF22 binding: 44*; S100A4 MyoIIA: -2; ERAP1 HTS inh: -5; PDI turbidity: -1; ERp5 block: -4

What do the screens show for `CC(=O)c1ccc(OCc2cc(C(=O)N3CCCCC3c3cccnc3)no2)cc1` (configuration not stated)?
FGF22 binding: 0; S100A4 MyoIIA: 2; ERAP1 HTS inh: 1; PDI turbidity: 33*; ERp5 block: 10

Results for Nc1nc(SCC(=O)O)[nH]c(=O)c1NC(=O)c1ccccc1F ?
FGF22 binding: 43*; S100A4 MyoIIA: 6; ERAP1 HTS inh: -2; PDI turbidity: -12; ERp5 block: -1

What do the screens show for `Cc1cc(OCCN2CCCC2)ccc1[N+](=O)[O-]`?
PDI turbidity: 7

What do the screens show for `Cn1cnc(S(=O)(=O)N[C@@H]2C=C[C@@H](CC(=O)NCC3CC3)O[C@H]2CO)c1`?
FGF22 binding: 0; S100A4 MyoIIA: 108*; ERAP1 HTS inh: 0; ERp5 block: -2

How did O=C(CCn1c(=O)[nH]c2ccsc2c1=O)N(CCc1ccccc1)Cc1ccccc1 do in these assays?
PDI turbidity: -3

How did COc1cc(OC)cc(C(=O)NCC(=O)OCC(=O)/C=C2/N(C)c3ccccc3C2(C)C)c1 do in these assays?
FGF22 binding: 43; S100A4 MyoIIA: -45; ERAP1 HTS inh: 6; PDI turbidity: 6; ERp5 block: 5

What do the screens show for `COc1ccc(Nc2nc(NCc3cccs3)nc3ccsc23)cc1OC`?
FGF22 binding: 0; S100A4 MyoIIA: -1; ERAP1 HTS inh: 1; PDI turbidity: 15; ERp5 block: 0

How did COc1ccccc1CCc1nnc(CCC(=O)NCCOc2cccnc2)o1 do in these assays?
FGF22 binding: 44*; S100A4 MyoIIA: -5; ERAP1 HTS inh: 0; PDI turbidity: 12; ERp5 block: 4

What do the screens show for `O=C(Nc1cc(S(=O)(=O)N2CCCCC2)ccc1O)c1ccccc1NS(=O)(=O)c1ccc(F)cc1`?
FGF22 binding: 1.4*!; S100A4 MyoIIA: 6; ERAP1 HTS inh: 1; PDI turbidity: 1; ERp5 block: 2

How did CCCNC(=O)C[C@H]1C[C@H]2c3cc(NS(=O)(=O)c4ccc(OC)cc4)ccc3O[C@H]2[C@@H](CO)O1 do in these assays?
FGF22 binding: 0

Results for CC1=C(C(=O)N2CCOCC2)C(c2ccc(Br)cc2)NC(=S)N1c1ccccc1 (configuration not stated) ?
FGF22 binding: 0; S100A4 MyoIIA: 0; ERAP1 HTS inh: 19; PDI turbidity: 0; ERp5 block: -5

How did NC(=O)c1ccc(NC(=O)COC(=O)c2ccccc2SCC(=O)N2CCCC2)cc1 do in these assays?
FGF22 binding: 0; S100A4 MyoIIA: 1; ERAP1 HTS inh: -4; PDI turbidity: 7; ERp5 block: 6

How did Cc1ccc(S(=O)(=O)Oc2cccc([N+](=O)[O-])c2)cc1 do in these assays?
FGF22 binding: 44*; S100A4 MyoIIA: 0; ERAP1 HTS inh: 1; PDI turbidity: -1; ERp5 block: -5

Results for C[C@H](CO)N1C[C@H](C)[C@@H](CN(C)CC2CCCCC2)OCCCC[C@H](C)Oc2ccc(NC(=O)Nc3cccc4ccccc34)cc2C1=O ?
FGF22 binding: 1.5*; S100A4 MyoIIA: -11; ERAP1 HTS inh: -1; ERp5 block: -1

How did COc1ccc(NC(=S)NNC(=O)c2cccnc2)cc1OC do in these assays?
FGF22 binding: 0; S100A4 MyoIIA: 9; ERAP1 HTS inh: -5; PDI turbidity: 1; ERp5 block: 0

Results for CN(C)C(=O)c1ccc(NC(=O)c2ccc(-c3ccc(Cl)cc3)o2)cc1 ?
FGF22 binding: 1.8*; S100A4 MyoIIA: -16; ERAP1 HTS inh: -7; PDI turbidity: 5; ERp5 block: -4

Results for CCCc1c(C)nc2ccc(OC)cc2c1SCCC(=O)O ?
PDI turbidity: 2

Results for C[C@@H]1CN([C@@H](C)CO)C(=O)c2cc(NS(=O)(=O)c3cccs3)ccc2O[C@@H](C)CCCCO[C@H]1CN(C)C(=O)Nc1ccc(F)cc1 ?
FGF22 binding: 0; S100A4 MyoIIA: 9; ERAP1 HTS inh: 4; ERp5 block: -2

What do the screens show for `COc1ccc(CNC(=O)COC(=O)c2cc3ccccc3cc2O)cc1OC`?
FGF22 binding: 0; S100A4 MyoIIA: 2; ERAP1 HTS inh: 1; PDI turbidity: -4; ERp5 block: -7

How did Cc1ccc2nsnc2c1NC(=O)c1ccc([N+](=O)[O-])cc1 do in these assays?
FGF22 binding: 43*; S100A4 MyoIIA: -6; ERAP1 HTS inh: 2; PDI turbidity: 20; ERp5 block: -3

Results for CCOC(=O)N1CCN(C(=O)CSc2nnc(COc3ccccc3)o2)CC1 ?
FGF22 binding: 41; S100A4 MyoIIA: -1; ERAP1 HTS inh: -2; ERp5 block: -3
